In ChEMBL document CHEMBL4359879, “Synthesis and evaluation of 2-carboxy indole derivatives as potent and selective anti-leukemic agents” (Eur J Med Chem, 2019):
Active and inactive are the calls of the source. The rule behind the calls is not given here.

How the values were obtained:
[1] = test system: HL-60; assay: Effect on human HL60 cells assessed as fold change in ARL17A gene expression at 1.085 uM incubated for 6 hrs by microarray-based method; assay type: functional
Method in brief: (§1)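 HL60 cells were treated in triplicate with 1.085 µM or vehicle for 6 h. Total RNA was extracted with on-column DNase treatment and profiled on expression arrays.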

[2] = test system: HL-60; assay: Effect on human HL60 cells assessed as fold change in MEIOC gene expression at 1.085 uM incubated for 6 hrs by microarray-based method; assay type: functional; method in brief: as §1
[3] = test system: HL-60; assay: Effect on human HL60 cells assessed as fold change in flaw-mawbo gene expression at 1.085 uM incubated for 6 hrs by microarray-based method; assay type: functional
[4] = test system: RS4-11; assay: Induction of DNA damage in human RS4:11 cells assessed as accumulation of cells at G1 phase at 300 nM incubated for 18 hrs in presence of H2AX antibody by immunofluorescent staining based flow cytometric analysis relative to control; assay type: functional
Method in brief: (§2)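 RS4;11 cells treated with 300 nM or DMSO vehicle for 18 h, then pulsed with 10 μM BrdU for 1 h. Harvested cells immunostained for BrdU/PI (cell cycle), γH2AX (DNA damage) and PARP (apoptosis). Multicolor flow cytometry gated G1, sub-G2-like, G2/M and sub-G0/G1 populations.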

[5] = test system: HeLa; assay: Induction of cell cycle arrest in human HeLa cells assessed as formation of condensed chromosomes at 500 nM incubated for 18 hrs by DAPI staining based fluorescence microscopic method; assay type: functional
Method in brief: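 HeLa cells (100,000/mL) cultured overnight on glass-bottom dishes, then exposed to 500 nM or 1 μM, or DMSO, for 18 h. Permeabilized (0.5% Triton X-100) and fixed (3.7% formaldehyde). Stained overnight at 4 °C with anti-β-tubulin, then Alexa Fluor 647 secondary for 1 h at room temperature, and DAPI 1 μg/mL for 10 min. Examined by fluorescence microscopy.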

[6] = test system: CCRF-CEM; assay: Antiproliferative activity against human CEM cells incubated for 48 hrs by MTT assay; assay type: functional, cell-based
Method in brief: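 Cells grown in RPMI-1640 with 10% FBS, penicillin/streptomycin, 37 °C, 5% CO2. After 48 h of exposure to a dilution series, MTT was added (0.5 mg/ml final) for 4 h. Formazan was dissolved overnight in acidic SDS (10% SDS, 0.01 mol/L HCl) and absorbance read at 570 and 620 nm. Survival was expressed relative to controls, and EC50 was fitted from dose-response curves.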

[7] = test system: HL-60; assay: Effect on human HL60 cells assessed as fold change in TIAL1 gene expression at 1.085 uM incubated for 6 hrs by microarray-based method; assay type: functional; method in brief: as §1
[8] = test system: RS4-11; assay: Induction of apoptosis in human RS4:11 cells assessed as accumulation of cells at sub G2 phase at 300 nM incubated for 18 hrs in presence of PARP antibody by immunofluorescent staining based flow cytometric analysis relative to control; assay type: functional; method in brief: as §2
[9] = test system: HL-60; assay: Induction of cell cycle arrest in human HL60 cells assessed as accumulation of cells at sub G0/G1 phase at EC50 incubated for 18 hrs by PI staining based flow cytometric analysis (reference value: 1.67%); assay type: functional

SMILES: COC(=O)c1[nH]c2cc(OC)ccc2c1-c1ccc(C(F)(F)F)cc1
- fold change (FC) [1]: -1.5
- fold change (FC) [2]: -1.63
- fold change (FC) [3]: -1.62
- Activity [4]: 6.9%
- Activity [5]: Active
- EC50 [6]: 200 nM
- fold change (FC) [7]: 1.63
- Activity [8]: 3.5%
- Activity [9]: 24.1%
